Source: ChEMBL document CHEMBL3992564, “Design and synthesis of novel, potent and selective hypoxanthine analogs as adenosine A1 receptor antagonists and their biological evaluation” (Bioorg Med Chem, 2017)
Activity calls are given as the source filed them. The calls are words filed in the database; no cut-off is given here.

How the values were obtained:
[1] = target: T1, Adenosine receptor A2b (Homo sapiens) (UniProt P29275); experiment: Displacement of [3H]MRS-1754 from human adenosine A2B receptor expressed in HEK293 cell membranes at 1 uM after 90 mins relative to control
T1 sequence (whole entry): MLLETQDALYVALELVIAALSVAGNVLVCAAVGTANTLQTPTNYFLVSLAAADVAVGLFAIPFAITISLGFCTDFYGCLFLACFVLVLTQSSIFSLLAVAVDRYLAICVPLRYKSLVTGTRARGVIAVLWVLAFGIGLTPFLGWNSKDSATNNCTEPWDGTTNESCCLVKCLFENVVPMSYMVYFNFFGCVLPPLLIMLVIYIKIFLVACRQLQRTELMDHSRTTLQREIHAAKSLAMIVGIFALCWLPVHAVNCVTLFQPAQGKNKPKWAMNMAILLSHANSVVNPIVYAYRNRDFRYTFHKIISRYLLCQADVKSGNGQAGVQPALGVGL
In short: (§1)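 Membranes from HEK-293 cells stably transfected with human receptor, pre-treated with adenosine deaminase. Radioligands: 1 nM [3H]DPCPX (A1), 1 nM [3H]ZM241385 (A2A), 1.6 nM [3H]MRS-1754 (A2B), 2 nM [3H]HEMADO (A3). Buffers: Tris pH 7.4 (A1, A2A, A3) or pH 6.5 (A2B), with ADA. Incubated 90 min at room temperature, then filtered. Nonspecific binding defined with 100 µM NECA. Ki from 8 concentrations run in triplicate.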

[2] = Elimination half life in Wistar rat at 3 mg/kg, iv by LC-Ms/MS analysis; assay type: ADME, organism-based; conditions: in vivo, read-out: beta t1/2 (converted)
In short: (§2)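 Male Wistar rats (230 ± 15 g), fasted overnight with water available. IV dose of 3 mg/kg given by tail vein as a solution (0.6 mg/mL, 5 mL/kg). PO dose of 5 mg/kg given by gavage as a suspension. Blood was collected into K2EDTA at 0.008 (IV only) to 24 h and plasma was spun off. Samples were precipitated with acetonitrile and run on LC/MS/MS. Parameters came from non-compartmental analysis of individual animals, mean of n = 4.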

[3] = target: T2, Adenosine receptor A3 (Homo sapiens) (UniProt P0DMS8); experiment: Displacement of [3H]HEMADO from human adenosine A3 receptor expressed in HEK293 cell membranes at 1 uM after 90 mins relative to control; in short: as §1
T2 sequence (whole entry): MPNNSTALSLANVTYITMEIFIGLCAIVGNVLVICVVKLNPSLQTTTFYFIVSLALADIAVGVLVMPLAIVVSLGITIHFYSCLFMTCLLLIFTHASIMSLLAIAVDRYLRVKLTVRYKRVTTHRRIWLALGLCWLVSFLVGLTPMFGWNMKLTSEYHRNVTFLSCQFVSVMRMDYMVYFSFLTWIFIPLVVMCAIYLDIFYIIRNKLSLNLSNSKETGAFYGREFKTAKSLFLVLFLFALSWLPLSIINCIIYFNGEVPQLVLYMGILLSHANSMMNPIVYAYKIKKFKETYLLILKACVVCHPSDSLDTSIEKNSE

CYP2C9 = CYP2C9 (Homo sapiens, UniProt P11712); experiment: Inhibition of CYP2C9 (unknown origin) at 5 uM relative to control; assay type: ADME
Adenosine receptor A2a = Adenosine receptor A2a (Homo sapiens, UniProt P29274); experiment: Displacement of [3H]ZM241385 from human adenosine A2A receptor expressed in HEK293 cell membranes at 1 uM after 90 mins relative to control; in short: as §1
CYP2C19 = CYP2C19 (Homo sapiens, UniProt P33261); experiment: Inhibition of CYP2C19 (unknown origin) at 5 uM relative to control; assay type: ADME
[4] = Drug metabolism assessed as dehydration by metabolic soft spot analysis; assay type: physicochemical
[5] = Cmax in Wistar rat at 5 mg/kg, po via gavage by LC-Ms/MS analysis; assay type: ADME, organism-based; set-up: dose 5 mg/kg, route oral; conditions: in vivo; in short: as §2
Rattus norvegicus [6] = experiment: Kaliuretic activity in Wistar rat at 3 to 30 mg/kg, po via gavage measured after 4 hrs; assay type: functional, organism-based
In short: (§3)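 Male Wistar rats (250-300 g, n = 6) dosed orally at 5 mL/kg. Vehicles: DMAC 5%/NaOH/saline, or NMP 10%/PEG-400 20%/saline pH 12.0. Rats were then kept singly in metabolic cages without food or water for 4 h. Urine volume, Na+ and K+ were measured with a biochemistry analyser.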

[7] = Drug uptake in Wistar rat brain at 5 mg/kg, po via gavage measured at 4 hrs post dose by LC-Ms/MS analysis; assay type: ADME, organism-based; conditions: read-out: Drug uptake
In short: (§4)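 Male Wistar rats, fasted overnight and for 2 h after dosing, given an oral solution at 5 mg/kg (0.5 mg/mL). Vehicle: NMP 10% with Labrasol 30% or PEG-400 20%, in citrate buffer […]. Blood and brain were taken at discrete time points, n = 2 per time point. Brain was homogenized 1:2 in PBS. Samples were precipitated with acetonitrile and run on LC-MS/MS; LLOQ 10 ng/mL.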

[8] = Tmax in Wistar rat at 5 mg/kg, po via gavage by LC-Ms/MS analysis; assay type: ADME, organism-based; conditions: in vivo
In short: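 Male Wistar rats (230 ± 15 g), fasted overnight with water available. IV dosing at 3 mg/kg by tail vein as solution (0.6 mg/mL, 5 mL/kg). PO dosing at 5 mg/kg by oral gavage. Serial blood sampling into K2EDTA from 0.008 (IV only) to 24 h. Plasma precipitated with acetonitrile containing internal standard and analysed by LC/MS/MS. Non-compartmental parameters calculated per animal; values are means of n = 4.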

hERG (KCNH2) [9] = target: T3, hERG (KCNH2) (Homo sapiens, UniProt Q12809); experiment: Inhibition of human ERG at 25 uM relative to control
hERG (KCNH2) [10] = target: T3, hERG (KCNH2); experiment: Inhibition of human ERG at 5 uM relative to control
[11] = Plasma concentration in Wistar rat at 5 mg/kg, po via gavage measured at 2 hrs post dose by LC-Ms/MS analysis; assay type: ADME, organism-based; in short: as §4
[12] = Drug uptake in Wistar rat brain at 5 mg/kg, po via gavage measured at 1 hr post dose by LC-Ms/MS analysis; assay type: ADME, organism-based; conditions: read-out: Drug uptake; in short: as §4
[13] = Plasma concentration in Wistar rat at 5 mg/kg, po via gavage measured at 1 hr post dose by LC-Ms/MS analysis; assay type: ADME, organism-based; in short: as §4
Adenosine receptor A2b = target: T4, Adenosine receptor A2b (Homo sapiens, UniProt P29275); experiment: Displacement of [3H]MRS-1754 from human adenosine A2B receptor expressed in HEK293 cell membranes after 90 mins; in short: as §1
T4 sequence (P29275 whole entry): T1 sequence (whole entry)

[14] = Ratio of drug level in Wistar rat brain to plasma at 5 mg/kg, po via gavage measured at 1 hr post dose by LC-Ms/MS analysis; assay type: ADME, organism-based; conditions: read-out: BPR; in short: as §4
[15] = Plasma concentration in Wistar rat at 5 mg/kg, po via gavage measured at 4 hrs post dose by LC-Ms/MS analysis; assay type: ADME, organism-based; in short: as §4
Rattus norvegicus [16] = experiment: Diuretic activity in Wistar rat at 10 to 30 mg/kg, po via gavage measured after 4 hrs; assay type: functional, organism-based; in short: as §3
[17] = Protein binding in mouse plasma at 5 uM; assay type: ADME, cell-free; conditions: read-out: PPB (converted)
[18] = AUC(0 to t) in Wistar rat at 5 mg/kg, po via gavage by LC-Ms/MS analysis; assay type: ADME, organism-based; conditions: in vivo; in short: as §2
[19] = Drug uptake in Wistar rat brain at 5 mg/kg, po via gavage measured at 2 hrs post dose by LC-Ms/MS analysis; assay type: ADME, organism-based; conditions: read-out: Drug uptake; in short: as §4

T3 sequence (Q12809 whole entry): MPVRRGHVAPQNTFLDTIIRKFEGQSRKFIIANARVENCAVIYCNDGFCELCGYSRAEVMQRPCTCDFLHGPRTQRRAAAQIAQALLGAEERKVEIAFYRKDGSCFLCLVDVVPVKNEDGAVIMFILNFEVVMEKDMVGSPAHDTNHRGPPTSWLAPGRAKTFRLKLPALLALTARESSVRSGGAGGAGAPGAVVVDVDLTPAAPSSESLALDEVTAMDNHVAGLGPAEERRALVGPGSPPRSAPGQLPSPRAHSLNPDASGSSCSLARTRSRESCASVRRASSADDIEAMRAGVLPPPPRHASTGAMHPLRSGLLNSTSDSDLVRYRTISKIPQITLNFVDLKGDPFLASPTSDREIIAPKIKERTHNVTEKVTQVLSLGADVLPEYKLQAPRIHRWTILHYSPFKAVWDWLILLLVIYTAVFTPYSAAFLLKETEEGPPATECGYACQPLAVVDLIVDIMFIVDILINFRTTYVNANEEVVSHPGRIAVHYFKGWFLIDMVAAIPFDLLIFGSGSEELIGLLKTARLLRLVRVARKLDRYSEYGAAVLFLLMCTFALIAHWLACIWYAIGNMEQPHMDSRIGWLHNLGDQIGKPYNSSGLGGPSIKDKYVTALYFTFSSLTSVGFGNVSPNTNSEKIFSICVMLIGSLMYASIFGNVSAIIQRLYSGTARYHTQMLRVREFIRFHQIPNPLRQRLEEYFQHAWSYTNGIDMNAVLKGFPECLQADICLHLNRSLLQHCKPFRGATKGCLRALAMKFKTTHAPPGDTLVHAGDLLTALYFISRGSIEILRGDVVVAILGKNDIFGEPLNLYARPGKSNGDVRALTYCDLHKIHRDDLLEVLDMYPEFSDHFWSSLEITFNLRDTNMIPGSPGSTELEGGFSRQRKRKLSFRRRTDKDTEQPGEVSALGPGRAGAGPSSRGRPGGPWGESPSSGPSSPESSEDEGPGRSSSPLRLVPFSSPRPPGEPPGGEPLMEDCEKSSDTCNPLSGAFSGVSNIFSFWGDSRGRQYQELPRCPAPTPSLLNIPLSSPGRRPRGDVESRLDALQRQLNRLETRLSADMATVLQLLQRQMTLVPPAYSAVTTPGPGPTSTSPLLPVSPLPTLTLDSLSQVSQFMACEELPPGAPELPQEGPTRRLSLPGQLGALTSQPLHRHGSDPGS
Chain of Adenosine receptor A2a (P29274 whole entry): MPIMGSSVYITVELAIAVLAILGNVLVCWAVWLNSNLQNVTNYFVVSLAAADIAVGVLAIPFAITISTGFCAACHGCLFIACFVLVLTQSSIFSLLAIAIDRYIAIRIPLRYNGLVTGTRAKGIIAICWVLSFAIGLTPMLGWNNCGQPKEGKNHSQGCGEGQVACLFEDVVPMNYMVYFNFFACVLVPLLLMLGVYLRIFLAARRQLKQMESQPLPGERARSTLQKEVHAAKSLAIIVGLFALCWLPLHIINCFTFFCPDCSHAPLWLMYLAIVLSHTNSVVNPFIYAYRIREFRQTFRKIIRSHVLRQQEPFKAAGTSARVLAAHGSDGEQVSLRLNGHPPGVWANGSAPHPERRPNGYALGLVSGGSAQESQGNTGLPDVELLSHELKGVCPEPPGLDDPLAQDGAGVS
Chain of CYP2C19 (P33261 whole entry): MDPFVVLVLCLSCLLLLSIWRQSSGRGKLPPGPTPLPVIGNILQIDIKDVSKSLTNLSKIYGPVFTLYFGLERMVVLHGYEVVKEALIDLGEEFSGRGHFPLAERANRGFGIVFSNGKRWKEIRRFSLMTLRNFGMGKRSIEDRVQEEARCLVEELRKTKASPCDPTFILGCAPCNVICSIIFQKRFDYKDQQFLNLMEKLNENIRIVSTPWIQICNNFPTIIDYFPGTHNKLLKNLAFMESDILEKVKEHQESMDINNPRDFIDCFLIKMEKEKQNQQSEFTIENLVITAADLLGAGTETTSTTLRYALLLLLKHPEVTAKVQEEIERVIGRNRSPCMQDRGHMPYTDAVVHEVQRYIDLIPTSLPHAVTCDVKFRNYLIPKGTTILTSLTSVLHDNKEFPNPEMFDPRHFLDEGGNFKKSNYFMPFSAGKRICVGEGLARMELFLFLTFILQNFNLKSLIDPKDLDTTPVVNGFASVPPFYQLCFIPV
Chain of CYP2C9 (P11712 whole entry): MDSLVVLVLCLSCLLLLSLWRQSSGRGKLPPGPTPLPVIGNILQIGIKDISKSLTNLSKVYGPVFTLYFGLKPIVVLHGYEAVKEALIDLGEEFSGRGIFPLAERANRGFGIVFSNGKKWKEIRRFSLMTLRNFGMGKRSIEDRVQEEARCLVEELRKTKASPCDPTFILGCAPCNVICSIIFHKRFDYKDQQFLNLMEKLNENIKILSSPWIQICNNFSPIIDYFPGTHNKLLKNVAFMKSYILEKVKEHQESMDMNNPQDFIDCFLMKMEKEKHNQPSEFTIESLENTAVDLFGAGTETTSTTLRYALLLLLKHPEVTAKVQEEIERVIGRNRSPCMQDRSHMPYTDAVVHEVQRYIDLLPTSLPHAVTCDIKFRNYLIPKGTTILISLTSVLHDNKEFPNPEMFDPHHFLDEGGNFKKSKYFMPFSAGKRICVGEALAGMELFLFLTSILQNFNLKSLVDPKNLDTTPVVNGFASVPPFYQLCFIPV

Row | SMILES | half-life [2] | inhibition at 5 µM (CYP2C9) | inhibition (Adenosine receptor A2a) | inhibition at 5 µM (CYP2C19) | Cmax [5] | concentration at 4 h [7] | Tmax [8] | inhibition at 25 µM (hERG (KCNH2) [9]) | inhibition at 5 µM (hERG (KCNH2) [10]) | concentration at 2 h [11] | concentration at 1 h [12] | concentration at 1 h [13] | Ki (Adenosine receptor A2b) | concentration at 4 h [15] | fraction unbound at 5 µM [17] | AUC(0-t) [18] | concentration at 2 h [19] | also measured
1 | CCCn1c(Oc2cccnc2C)nc2nc(C3CCCC3)[nH]c2c1=O | 30 min | 4% | 33% | 10% |  |  |  |  |  |  |  |  |  |  |  |  |  | inhibition [1]: 49%; inhibition [3]: 35%; Drug metabolism [4]: Metabolite_Detected
2 | CCCn1c(Oc2ccc(F)c(F)c2)nc2nc(C3CCCC3)[nH]c2c1=O | 124 min |  | inactive | 0% | 9710 nM | 80 nM | 97.8 min | 4% | 2% | 940 nM | 90 nM | 1640 nM | > 10 µM | 1810 nM | 0.01 | 3.19 µM·h | 50 nM | Activity (Rattus norvegicus [6]): Active; IC50 (Adenosine receptor A2b): > 10 µM; Kp at 1 h [14]: 0.05; Activity (Rattus norvegicus [16]): Active
3 | CCCn1c(-c2cccc(OC)c2)nc2nc(C3CCCC3)[nH]c2c1=O | 29.4 min | 7% |  |  | 1740 nM | 10 ng/g | 18 min | 72% | 9% | 540 nM | 10 ng/g | 670 nM | 1.1 µM | 40 nM | 0.05 | 1.6 µM·h | 10 ng/g | 
